# Laboratory results as given in ChEMBL document CHEMBL4715736, “Identification of anticancer agents based on the thieno[2,3-b]pyridine and 1H-pyrazole molecular scaffolds” (2016).
# Tests used:
# Assay type in all cases: functional
# SK-OV-3 = test: Growth inhibition of human SK-OV-3 cells assessed as cell growth at 100 uM incubated for 48 hrs by sulforhodamine B assay relative to control; settings: read-out: Activity
# UACC-257 = test: Growth inhibition of human UACC-257 cells assessed as cell growth at 100 uM incubated for 48 hrs by sulforhodamine B assay relative to control; settings: read-out: Activity
# DU-145 = test: Growth inhibition of human DU-145 cells assessed as cell growth at 0.01 uM incubated for 48 hrs by sulforhodamine B assay relative to control; settings: read-out: Activity
# How it was run: (§1)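 NCI Developmental Therapeutics Program NCI60 panel. Compounds that were active in the 10 µM one-dose screen went on to dose–response testing. Growth at each concentration is expressed relative to untreated control (100%). GI50 (concentration giving 50% of maximal inhibition of proliferation) and TGI (concentration giving total growth inhibition) were derived from the curves.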
# SK-MEL-28 [1] = test: Growth inhibition of human SK-MEL-28 cells assessed as cell growth at 1 uM incubated for 48 hrs by sulforhodamine B assay relative to control; settings: read-out: Activity
# HCT-15 [2] = test: Growth inhibition of human HCT-15 cells incubated for 48 hrs by sulforhodamine B assay
# How it was run: (§2)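 NCI60 panel at the NCI Developmental Therapeutics Program. Only compounds active in the 10 µM screen went to dose-response testing. GI50, the concentration giving 50% of maximal inhibition of proliferation, and TGI, the concentration giving total growth inhibition, were derived from the dose-response curves.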
# NCI-H460 = test: Growth inhibition of human NCI-H460 cells assessed as cell growth at 100 uM incubated for 48 hrs by sulforhodamine B assay relative to control; settings: read-out: Activity
# COLO 205 = test: Growth inhibition of human COLO 205 cells assessed as cell growth at 1 uM incubated for 48 hrs by sulforhodamine B assay relative to control; settings: read-out: Activity; how it was run: as §1
# MDA-MB-231 = test: Growth inhibition of human MDA-MB-231 cells assessed as cell growth at 100 uM incubated for 48 hrs by sulforhodamine B assay relative to control; settings: read-out: Activity
# NCI-H522 = test: Growth inhibition of human NCI-H522 cells incubated for 48 hrs by sulforhodamine B assay; how it was run: as §2
# SK-MEL-28 [3] = test: Growth inhibition of human SK-MEL-28 cells assessed as cell growth at 100 uM incubated for 48 hrs by sulforhodamine B assay relative to control; settings: read-out: Activity
# 786-0 [4] = test: Growth inhibition of human 786-0 cells incubated for 48 hrs by sulforhodamine B assay; settings: for CC50: read-out: LC50 (the source's name); how it was run: as §1
# 786-0 [5] = test: Growth inhibition of human 786-0 cells assessed as cell growth at 0.01 uM incubated for 48 hrs by sulforhodamine B assay relative to control; settings: read-out: Activity; how it was run: as §1
# U-251 = test: Growth inhibition of human U-251 cells incubated for 48 hrs by sulforhodamine B assay
# How it was run: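 NCI DTP 60-line human tumour panel. Dose-response curves were run only for ligands active in the initial 10 µM screen. GI50 (concentration giving 50% of maximal inhibition of proliferation) and TGI (concentration giving total growth inhibition) were derived from these curves.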
# SF-539 [6] = test: Growth inhibition of human SF-539 cells assessed as cell growth at 0.1 uM incubated for 48 hrs by sulforhodamine B assay relative to control; settings: read-out: Activity
# CCRF-CEM = test: Growth inhibition of human CCRF-CEM cells incubated for 48 hrs by sulforhodamine B assay; how it was run: as §1
# IGROV-1 [7] = test: Growth inhibition of human IGROV-1 cells incubated for 48 hrs by sulforhodamine B assay; how it was run: as §2
# A498 = test: Growth inhibition of human A498 cells assessed as cell growth at 0.01 uM incubated for 48 hrs by sulforhodamine B assay relative to control; settings: read-out: Activity; how it was run: as §1
# T47D = test: Growth inhibition of human T47D cells assessed as cell growth at 1 uM incubated for 48 hrs by sulforhodamine B assay relative to control; settings: read-out: Activity
# SNB-19 = test: Growth inhibition of human SNB-19 cells assessed as cell growth at 0.1 uM incubated for 48 hrs by sulforhodamine B assay relative to control; settings: read-out: Activity
# IGROV-1 [8] = test: Growth inhibition of human IGROV-1 cells assessed as cell growth at 1 uM incubated for 48 hrs by sulforhodamine B assay relative to control; settings: read-out: Activity
# 786-0 [9] = test: Growth inhibition of human 786-0 cells assessed as cell growth at 0.1 uM incubated for 48 hrs by sulforhodamine B assay relative to control; settings: read-out: Activity; how it was run: as §1
# NCI-H226 = test: Growth inhibition of human NCI-H226 cells incubated for 48 hrs by sulforhodamine B assay; settings: for CC50: read-out: LC50 (the source's name); how it was run: as §2
# OVCAR-8 = test: Growth inhibition of human OVCAR-8 cells assessed as cell growth at 0.01 uM incubated for 48 hrs by sulforhodamine B assay relative to control; settings: read-out: Activity
# HOP-62 = test: Growth inhibition of human HOP-62 cells assessed as cell growth at 1 uM incubated for 48 hrs by sulforhodamine B assay relative to control; settings: read-out: Activity
# A549 = test: Growth inhibition of human A549/ATCC cells assessed as cell growth at 0.01 uM incubated for 48 hrs by sulforhodamine B assay relative to control; settings: read-out: Activity; how it was run: as §1
# UACC-62 = test: Growth inhibition of human UACC-62 cells assessed as cell growth at 1 uM incubated for 48 hrs by sulforhodamine B assay relative to control; settings: read-out: Activity
# LOX IMVI = test: Growth inhibition of human LOX IMVI cells incubated for 48 hrs by sulforhodamine B assay; how it was run: as §2
# SNB-75 = test: Growth inhibition of human SNB-75 cells assessed as cell growth at 1 uM incubated for 48 hrs by sulforhodamine B assay relative to control; settings: read-out: Activity
# SR = test: Growth inhibition of human SR cells assessed as cell growth at 0.1 uM incubated for 48 hrs by sulforhodamine B assay relative to control; settings: read-out: Activity
# M14 = test: Growth inhibition of human M14 cells assessed as cell growth at 0.01 uM incubated for 48 hrs by sulforhodamine B assay relative to control; settings: read-out: Activity
# SF-539 [10] = test: Growth inhibition of human SF-539 cells assessed as cell growth at 100 uM incubated for 48 hrs by sulforhodamine B assay relative to control; settings: read-out: Activity
# OVCAR-3 = test: Growth inhibition of human OVCAR-3 cells assessed as cell growth at 0.01 uM incubated for 48 hrs by sulforhodamine B assay relative to control; settings: read-out: Activity
# HCT-15 [11] = test: Growth inhibition of human HCT-15 cells assessed as cell growth at 0.01 uM incubated for 48 hrs by sulforhodamine B assay relative to control; settings: read-out: Activity
# HCT-116 = test: Growth inhibition of human HCT-116 cells incubated for 48 hrs by sulforhodamine B assay; how it was run: as §2
structure (smiles),measurement,setting,value
CN1CCc2nc3sc(C(N)=O)c(N)c3c(-c3cccs3)c2C1,growth at 100 µM,SK-OV-3,17%
same,growth at 100 µM,UACC-257,3%
same,growth at 0.01 µM,DU-145,111%
same,growth at 1 µM,SK-MEL-28 [1],95%
same,GI50,HCT-15 [2],3.31 µM
same,LC50,HCT-15 [2],> 100 µM
same,TGI,HCT-15 [2],> 100 µM
same,growth at 100 µM,NCI-H460,2%
same,growth at 1 µM,COLO 205,69%
same,growth at 100 µM,MDA-MB-231,26%
same,GI50,NCI-H522,2.91 µM
same,LC50,NCI-H522,> 100 µM
same,TGI,NCI-H522,17.8 µM
same,growth at 100 µM,SK-MEL-28 [3],-18%
same,GI50,786-0 [4],4.41 µM
same,TGI,786-0 [4],> 100 µM
same,CC50,786-0 [4],> 100 µM
same,growth at 0.01 µM,786-0 [5],95%
same,GI50,U-251,3.18 µM
same,LC50 (concentration killing 50% of cells),U-251,> 100 µM
same,TGI,U-251,> 100 µM
same,growth at 0.1 µM,SF-539 [6],104%
same,GI50,CCRF-CEM,3.77 µM
same,LC50,CCRF-CEM,> 100 µM
same,TGI,CCRF-CEM,> 100 µM
same,GI50,IGROV-1 [7],5.16 µM
same,LC50,IGROV-1 [7],> 100 µM
same,TGI,IGROV-1 [7],> 100 µM
same,growth at 0.01 µM,A498,97%
same,growth at 1 µM,T47D,84%
same,growth at 0.1 µM,SNB-19,103%
same,growth at 1 µM,IGROV-1 [8],129%
same,growth at 0.1 µM,786-0 [9],99%
same,GI50,NCI-H226,3.16 µM
same,TGI,NCI-H226,> 100 µM
same,CC50,NCI-H226,> 100 µM
same,growth at 0.01 µM,OVCAR-8,106%
same,growth at 1 µM,HOP-62,102%
same,growth at 0.01 µM,A549,99%
same,growth at 1 µM,UACC-62,93%
same,GI50,LOX IMVI,1.27 µM
same,LC50,LOX IMVI,> 100 µM
same,TGI,LOX IMVI,> 100 µM
same,growth at 1 µM,SNB-75,99%
same,growth at 0.1 µM,SR,96%
same,growth at 0.01 µM,M14,107%
same,growth at 100 µM,SF-539 [10],-39%
same,growth at 0.01 µM,OVCAR-3,110%
same,growth at 0.01 µM,HCT-15 [11],103%
same,GI50,HCT-116,2.31 µM
same,LC50 (concentration killing 50% of cells),HCT-116,> 100 µM
same,TGI,HCT-116,> 100 µM
Cc1cccc(NC(=O)c2sc3nc4c(cc3c2N)C(=O)CCC4)c1,growth at 100 µM,SK-OV-3,-16%
same,growth at 100 µM,UACC-257,-16%
same,growth at 0.01 µM,DU-145,102%
same,growth at 1 µM,SK-MEL-28 [1],47%
same,GI50,HCT-15 [2],0.27 µM
same,LC50,HCT-15 [2],> 100 µM
same,TGI,HCT-15 [2],> 100 µM
same,growth at 100 µM,NCI-H460,7%
same,growth at 1 µM,COLO 205,-17%
same,growth at 100 µM,MDA-MB-231,21%
same,GI50,NCI-H522,0.107 µM
same,LC50,NCI-H522,> 100 µM
same,TGI,NCI-H522,621 µM
same,growth at 100 µM,SK-MEL-28 [3],-15%
same,GI50,786-0 [4],0.404 µM
same,TGI,786-0 [4],≥ 100 µM
same,CC50,786-0 [4],≥ 100 µM
same,growth at 0.01 µM,786-0 [5],88%
same,GI50,U-251,0.261 µM
same,LC50 (concentration killing 50% of cells),U-251,≥ 100 µM
same,TGI,U-251,≥ 100 µM
same,growth at 0.1 µM,SF-539 [6],75%
same,LC50,CCRF-CEM,> 100 µM
same,TGI,CCRF-CEM,> 100 µM
same,GI50,IGROV-1 [7],0.662 µM
same,LC50,IGROV-1 [7],> 100 µM
same,TGI,IGROV-1 [7],≥ 100 µM
same,growth at 0.01 µM,A498,68%
same,growth at 1 µM,T47D,29%
same,growth at 0.1 µM,SNB-19,76%
same,growth at 1 µM,IGROV-1 [8],42%
same,growth at 0.1 µM,786-0 [9],80%
same,GI50,NCI-H226,1.09 µM
same,TGI,NCI-H226,> 100 µM
same,CC50,NCI-H226,> 100 µM
same,growth at 0.01 µM,OVCAR-8,100%
same,growth at 1 µM,HOP-62,30%
same,growth at 0.01 µM,A549,92%
same,growth at 1 µM,UACC-62,29%
same,GI50,LOX IMVI,0.0118 µM
same,LC50,LOX IMVI,> 100 µM
same,TGI,LOX IMVI,≥ 100 µM
same,growth at 1 µM,SNB-75,6%
same,growth at 0.01 µM,M14,93%
same,growth at 100 µM,SF-539 [10],-25%
same,growth at 0.01 µM,OVCAR-3,98%
same,growth at 0.01 µM,HCT-15 [11],88%
same,GI50,HCT-116,0.28 µM
same,LC50 (concentration killing 50% of cells),HCT-116,> 100 µM
same,TGI,HCT-116,> 100 µM
